Results published in ChEMBL document CHEMBL4431330, “3-Arylpropionylhydroxamic acid derivatives as Helicobacter pylori urease inhibitors: Synthesis, molecular docking and biological evaluation” (Bioorg Med Chem, 2016).
Active and inactive are the calls of the source. No cut-off for these calls is given here.

Experiments:
[1] = molecular target: T1, Urease subunit alpha/Urease subunit beta (Helicobacter pylori (strain ATCC 700392 / 26695) (Campylobacterpylori), UniProt P69996); assay: Inhibition of Helicobacter pylori urease using urea as substrate assessed as ammonia production after 50 mins by indophenol method; type: protein-complex assay
T1 sequence (P69996 whole entry): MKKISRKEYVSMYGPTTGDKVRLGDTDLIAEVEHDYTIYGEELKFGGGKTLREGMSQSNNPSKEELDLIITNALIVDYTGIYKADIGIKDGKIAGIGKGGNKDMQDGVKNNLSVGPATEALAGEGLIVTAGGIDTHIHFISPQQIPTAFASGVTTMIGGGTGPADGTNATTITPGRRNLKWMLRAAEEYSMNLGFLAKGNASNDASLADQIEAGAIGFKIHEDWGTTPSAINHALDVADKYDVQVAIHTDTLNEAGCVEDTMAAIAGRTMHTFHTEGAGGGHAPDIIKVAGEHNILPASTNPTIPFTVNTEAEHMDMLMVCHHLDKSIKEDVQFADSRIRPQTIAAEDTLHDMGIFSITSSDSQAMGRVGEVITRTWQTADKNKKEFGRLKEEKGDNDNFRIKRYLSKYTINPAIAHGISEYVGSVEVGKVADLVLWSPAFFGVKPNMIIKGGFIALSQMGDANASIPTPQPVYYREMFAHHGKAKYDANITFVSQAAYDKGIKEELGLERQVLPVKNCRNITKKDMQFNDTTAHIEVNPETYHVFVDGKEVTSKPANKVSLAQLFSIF
T1 sequence (P14916 whole entry, further chain): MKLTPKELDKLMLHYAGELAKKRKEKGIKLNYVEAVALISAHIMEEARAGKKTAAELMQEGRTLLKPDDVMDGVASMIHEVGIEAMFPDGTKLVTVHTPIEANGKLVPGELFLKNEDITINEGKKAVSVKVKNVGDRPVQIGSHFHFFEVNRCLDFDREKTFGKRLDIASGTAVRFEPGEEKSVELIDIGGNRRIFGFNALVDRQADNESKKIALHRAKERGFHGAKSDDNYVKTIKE
In short: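 Urease prepared from H. pylori grown 24 h at 37 °C in Brucella broth with 10% heat-inactivated horse serum under microaerobic conditions. Cells washed in PBS pH 7.4, sonicated with protease inhibitors, desalted on Sephadex G-25, stored in glycerol at 4 °C. Enzyme (10 U) pre-incubated with compound 50 min at 37 °C. Ammonia read by absorbance (indophenol method).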

[2] = molecular target: T1, Urease subunit alpha/Urease subunit beta; assay: Inhibition of Helicobacter pylori urease using urea as substrate assessed as inhibition constant for enzyme-inhibitor complex by non-linear fitting analysis; type: protein-complex assay
In short: (§1)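 Urease came from H. pylori grown 24 h at 37 °C in Brucella broth with 10% heat-inactivated horse serum under microaerobic conditions. Washed cells were sonicated with protease inhibitors, desalted on Sephadex G-25, and stored in glycerol. Ammonia production rate (indophenol) was measured across urea gradients below 4 mM at each inhibitor level. V–[S] curves were fitted nonlinearly. Fitted constants b and c were plotted linearly against [I], and Ki and Ki′ were taken from the X-axis intercepts.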

[3] = Protein binding in rabbit plasma after 20 mins by ultra-filtration method; type: ADME, cell-free, Oryctolagus cuniculus; details: read-out: PPB (converted)
In short: (§2)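 Ultrafiltration, in triplicate. Compound was incubated with human plasma or freshly collected rabbit plasma for 20 min at 37 °C. Samples were then centrifuged through filter devices at 5000 r/min for 15 min at 37 °C. Initial plasma and ultrafiltrate were diluted 8-fold and read by UV-vis. Nonspecific membrane binding was corrected using PBS spiked at the same concentration. % bound = (1 − Cf/(C0(1−NBS)))×100.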

[4] = molecular target: T2, Urease subunit alpha/Urease subunit beta (Helicobacter pylori (strain ATCC 700392 / 26695) (Campylobacterpylori)) (UniProt P69996+P14916); assay: Potency index, ratio of acetohydroxamic acid IC50 to compound IC50 for Helicobacter pylori urease; type: protein-complex assay
T2 sequence (P14916 whole entry, looked up): as the sequence (P14916 whole entry, further chain) above
T2 sequence (P69996 whole entry, looked up): as the sequence (P69996 whole entry) above
In short: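 Ratio of the acetohydroxamic acid IC50 to the compound IC50. […] Ammonia formed from urea was then read by the Weatherburn indophenol method.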

[5] = molecular target: T1, Urease subunit alpha/Urease subunit beta; assay: Inhibition of Helicobacter pylori urease using urea as substrate assessed as inhibition constant for enzyme-urea-inhibitor complex by non-linear fitting analysis; type: protein-complex assay; in short: as §1
[6] = Protein binding in human plasma after 20 mins by ultra-filtration method; type: ADME, cell-free; details: read-out: PPB (converted); in short: as §2
[7] = molecular target: T2, Urease subunit alpha/Urease subunit beta (Helicobacter pylori (strain ATCC 700392 / 26695) (Campylobacterpylori)); assay: Mixed inhibition of Helicobacter pylori urease assessed as dissociation of enzyme-urea-inhibitor complex by non-linear fitting analysis
[8] = molecular target: T1, Urease subunit alpha/Urease subunit beta; assay: Substrate inhibition of Helicobacter pylori urease in presence of >4 mM urea by indophenol method; type: protein-complex assay
In short: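 No inhibitor. H. pylori urease velocity (indophenol ammonia read-out) was measured against a range of urea concentrations. Km and the substrate-inhibition constant Ksi were obtained by nonlinear least-squares fitting of V = Vmax[S]/(Km + [S] + [S]²/Ksi).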

`CN(O)C(=O)CC(O)c1ccc(N(C)C)cc1` (stereo not drawn) showed an IC50 [1] of 287 µM.

For `CN(O)C(=O)CC(O)c1c(Cl)cccc1Cl` (stereo not drawn), the IC50 [1] was 77.9 µM.

In the case of `CN(O)C(=O)CC(O)c1cc(Cl)ccc1OCc1ccccc1` (stereo not drawn), the IC50 [1] is reported as 26.2 µM.

Work on `CN(O)C(=O)CC(O)c1ccc(OCc2ccccc2)cc1` (stereo not drawn) yielded an IC50 [1] of 198 µM.

For `CN(O)C(=O)CC(O)c1cccc(F)c1` (stereo not drawn), the IC50 [1] was 71.2 µM.

`CC(=O)NO` [ACETOHYDROXAMIC ACID] gave an IC50 [1] of 23.8 µM.

Compound `CN(O)C(=O)CC(O)c1cccc(Br)c1` (stereo not drawn) has an IC50 [1] of 78.2 µM.

In the case of `COc1ccc(C(O)CC(=O)N(C)O)cc1` (stereo not drawn), the IC50 [1] is reported as 328 µM.

Compound `COc1cc(C(O)CC(=O)N(C)O)ccc1OCc1ccccc1` (stereo not drawn) has an IC50 [1] of 258 µM.

`CN(O)C(=O)CC(O)c1ccc(Br)cc1` (stereo not drawn) gave an IC50 [1] of 97.6 µM.

With `O=C(CC(O)c1cc(Cl)ccc1O)NO` (stereo not drawn) the Ki [2] was 4.79 µM, the fraction unbound at 20 min [3] was 0.548 and the Ratio IC50 [4] was > 20. The Ki [5] was 1.21 µM, the fraction unbound at 20 min [6] was 0.472 and the IC50 [1] was 1.1 µM. The inhibition [7] was “Active”.

In the case of `O=C(CC(O)c1cc(Cl)ccc1OCc1ccccc1)NO` (stereo not drawn), the Ki [2] is reported as 0.404 µM, the fraction unbound at 20 min [3] is reported as 0.562 and the Ratio IC50 [4] is reported as > 20. The Ki [5] was 0.373 µM, the fraction unbound at 20 min [6] was 0.626 and the IC50 [1] was 0.15 µM. The inhibition [7] was “Active”.

`CN(O)C(=O)CC(O)c1ccc(Cl)c(Cl)c1` (stereo not drawn) showed an IC50 [1] of 90.4 µM.

Work on `CN(O)C(=O)CC(O)c1ccc(F)cc1` (stereo not drawn) yielded an IC50 [1] of 77.2 µM.

Work on `COc1cccc(C(O)CC(=O)N(C)O)c1` (stereo not drawn) yielded an IC50 [1] of 89.2 µM.

Work on `CN(O)C(=O)CC(O)c1cccc(Cl)c1` (stereo not drawn) yielded an IC50 [1] of 48 µM.

`CN(O)C(=O)CC(O)c1ccccc1Cl` (stereo not drawn) showed an IC50 [1] of 56.6 µM.

For `COc1ccc(C(O)CC(=O)N(C)O)cc1OC` (stereo not drawn), the IC50 [1] was 405 µM.

`CN(O)C(=O)CC(O)c1cc(Cl)ccc1O` (stereo not drawn) showed an IC50 [1] of 30.5 µM.

`CN(O)C(=O)CC(O)c1ccc(Cl)cc1` (stereo not drawn) gave an IC50 [1] of 87.4 µM.

Compound `CN(O)C(=O)CC(O)c1cccc(Cl)c1Cl` (stereo not drawn) has an IC50 [1] of 95.8 µM.

For `NC(N)=O` [UREA], the Ki [8] was 6470 µM.

With `CN(O)C(=O)CC(O)c1ccc(Cl)cc1Cl` (stereo not drawn) the IC50 [1] was 367 µM.

`CN(O)C(=O)CC(O)c1ccc(OCc2ccccc2)c(OCc2ccccc2)c1` (stereo not drawn) gave an IC50 [1] of 376 µM.

Compound `COc1ccccc1C(O)CC(=O)N(C)O` (stereo not drawn) has an IC50 [1] of 84 µM.

With `O=C(CC(O)c1ccc(Cl)cc1Cl)NO` (stereo not drawn) the IC50 [1] was 13.4 µM.
